Results taken from PMC3428850 (Molecular cancer therapeutics, 2012).
One block for each compound: values may come before it.

Experiments:
PI-3K = assay: PI-3K-dependent AKT phosphorylation; format: cell-based, human; conditions: read-out: IC50 PI-3K-mediated AKT phosphorylation; MCF7 cells, IGF-1 stimulated
In short: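 MCF7 cells in RPMI 1640/10% FBS. Exposed to a concentration range of test compound for 1 h, then 50 ng/ml IGF-1 for 30 min. Western blot of AKT Ser473 relative to total AKT. Rise above unstimulated baseline in treated cells expressed as % of the rise in control cells. Mean of three independent experiments fitted to a sigmoidal dose-response curve for IC50.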

MDA-MB-231 cells = assay: clonogenic survival assay; format: cell-based, human
In short: (§1)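 Cells in RPMI 1640/10% FBS were exposed in 6-well plates for 16 h to etoposide or doxorubicin with or without test compound (1 μM), or to test compound alone. Cells then harvested and reseeded in drug-free medium. Colonies stained with crystal violet after 10-14 days and counted automatically. Fold enhancement = survival with cytotoxic alone / survival with cytotoxic + 1 μM test compound. Means ± SD, n = 3.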

LoVo cells = assay: clonogenic survival assay; format: cell-based, human
In short: as §1

SW620 cells = assay: clonogenic survival assay; format: cell-based, human
MCF7 cells = assay: clonogenic survival assay; format: cell-based, human
In short: as §1

M059J cells = assay: clonogenic survival assay, DNA-PKcs-deficient cells; format: cell-based, human; conditions: clonogenic survival
In short: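 Human glioblastoma M059J cells (DNA-PKcs-deficient) and M059-Fus-1 cells (chromosome 8 transfected; G-418 200 μg/ml) in DMEM/10% FBS. Etoposide or doxorubicin alone or with 1 μM test compound, or test compound alone, for 16 h. Reseeded drug-free. Crystal violet colony counts after 10-14 days. Fold enhancement as survival ratio. Means ± SD, n = 3.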

T47D cells = assay: clonogenic survival assay; format: cell-based, human
In short: as §1

SW620 xenografts = assay: anti-tumour efficacy study, SW620 xenografts; format: in vivo, mice
In short: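 Female athymic CD1-nu/nu mice with s.c. SW620, n = 5/group, treated once tumours were palpable (~5 × 5 mm, day 8-10). Controls: saline i.p. daily. Test compound 10 mg/kg i.p. for 5 days. Etoposide phosphate 11.35 mg/kg i.p. (10 mg/kg etoposide) daily × 5. Combination: test compound i.p. once or twice daily × 5, first dose just before etoposide. Caliper volume a²×b/2; median RTV (day 0 = 1); time to RTV4.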

MCF7 xenografts = assay: anti-tumour efficacy study, MCF7 xenografts; format: in vivo; conditions: MCF7 tumour-bearing mice
V3 cells = assay: clonogenic survival assay, DNA-PKcs-deficient cells; format: cell-based, Chinese hamster; conditions: clonogenic survival
In short: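 Chinese hamster ovary V3 cells (DNA-PKcs-deficient) and V3-YAC cells (human DNA-PKcs on YAC; kept under G-418 500 μg/ml) in RPMI 1640/10% FBS. Etoposide alone or with 1 μM test compound, or test compound alone, for 16 h. Reseeded drug-free. Crystal violet colony counts after 10-14 days. Fold enhancement as survival ratio. Means ± SD of 3 independent experiments.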

[1] = 100 nM doxorubicin with or without 1 μM KU-0060648, 16 hr
[2] = 1 μM etoposide with or without 1 μM KU-0060648, 16 hr

IC50 (PI-3K): 3.9 ± 3.5 µM
Compound: O=c1cc(N2CCOCC2)oc2c(-c3cccc4c3sc3ccccc34)cccc12 [NU7441, reference compound]

Compound: COc1cccc2c1C(=O)c1c(O)c3c(c(O)c1C2=O)C[C@@](O)(C(=O)CO)C[C@@H]3O[C@H]1C[C@H](N)[C@H](O)[C@H](C)O1 [doxorubicin, reference compound]
survival (clonogenic) (MDA-MB-231 cells; MDA-MB-231, 100 nM doxorubicin with or without 1 μM KU-0060648, 16 hr): 1.8±0.6
survival (clonogenic) (LoVo cells; [1]): 1.4±0.9
survival (clonogenic) (SW620 cells; SW620, 100 nM doxorubicin with or without 1 μM KU-0060648, 16 hr): 0.06±0.06
survival (clonogenic) (MCF7 cells; MCF7, 100 nM doxorubicin with or without 1 μM KU-0060648, 16 hr): 42.3±13
fold more sensitive, DNA-PKcs-deficient M059J versus M059-Fus-1 cells (M059J cells): approximately 23 fold
survival (clonogenic) (T47D cells; [1]): 9.0±3.2

Compound: COc1cc([C@@H]2c3cc4c(cc3[C@@H](O[C@@H]3O[C@@H]5CO[C@@H](C)O[C@H]5[C@H](O)[C@H]3O)[C@H]3COC(=O)[C@H]23)OCO4)cc(OC)c1OP(=O)(O)O [etoposide phosphate, reference compound]
maximum body weight loss (SW620 xenografts; SW620 tumour-bearing mice): no body weight loss
time to RTV4 (median) (SW620 xenografts; SW620 xenografts, single agent or combination with once daily KU-0060648): 6.5 days
maximum body weight loss (MCF7 xenografts): 3%

Compound: COc1cc([C@@H]2c3cc4c(cc3[C@@H](O[C@@H]3O[C@@H]5CO[C@@H](C)O[C@H]5[C@H](O)[C@H]3O)[C@H]3COC(=O)[C@H]23)OCO4)cc(OC)c1O [etoposide, reference compound]
survival (clonogenic) (MDA-MB-231 cells; MDA-MB-231, 1 μM etoposide with or without 1 μM KU-0060648, 16 hr): 16±10
survival (clonogenic) (LoVo cells; [2]): 3.5±0.5
survival (clonogenic) (SW620 cells; SW620, 1 μM etoposide with or without 1 μM KU-0060648, 16 hr): 4.7±2.0
fold more sensitive, DNA-PKcs-deficient V3 versus V3-YAC cells (V3 cells): approximately 3 fold
survival (clonogenic) (MCF7 cells; MCF7, 1 μM etoposide with or without 1 μM KU-0060648, 16 hr): 23±9
fold more sensitive, DNA-PKcs-deficient M059J versus M059-Fus-1 cells (M059J cells): approximately 2.5 fold
survival (clonogenic) (T47D cells; [2]): 24±4
